In paper PMC3158287 (Nature chemical biology, 2011):
Positions count from the first letter of the chain named. Where two headings read alike, the source gives them in different places.

Tests used:
[1] = biological target: T1, OSBP^M446W (Homo sapiens, UniProt P22059, M446W); experiment: [3H]25-OHC binding assay, OSBP M446W mutant
T1 sequence (P22059 1-807 M446W): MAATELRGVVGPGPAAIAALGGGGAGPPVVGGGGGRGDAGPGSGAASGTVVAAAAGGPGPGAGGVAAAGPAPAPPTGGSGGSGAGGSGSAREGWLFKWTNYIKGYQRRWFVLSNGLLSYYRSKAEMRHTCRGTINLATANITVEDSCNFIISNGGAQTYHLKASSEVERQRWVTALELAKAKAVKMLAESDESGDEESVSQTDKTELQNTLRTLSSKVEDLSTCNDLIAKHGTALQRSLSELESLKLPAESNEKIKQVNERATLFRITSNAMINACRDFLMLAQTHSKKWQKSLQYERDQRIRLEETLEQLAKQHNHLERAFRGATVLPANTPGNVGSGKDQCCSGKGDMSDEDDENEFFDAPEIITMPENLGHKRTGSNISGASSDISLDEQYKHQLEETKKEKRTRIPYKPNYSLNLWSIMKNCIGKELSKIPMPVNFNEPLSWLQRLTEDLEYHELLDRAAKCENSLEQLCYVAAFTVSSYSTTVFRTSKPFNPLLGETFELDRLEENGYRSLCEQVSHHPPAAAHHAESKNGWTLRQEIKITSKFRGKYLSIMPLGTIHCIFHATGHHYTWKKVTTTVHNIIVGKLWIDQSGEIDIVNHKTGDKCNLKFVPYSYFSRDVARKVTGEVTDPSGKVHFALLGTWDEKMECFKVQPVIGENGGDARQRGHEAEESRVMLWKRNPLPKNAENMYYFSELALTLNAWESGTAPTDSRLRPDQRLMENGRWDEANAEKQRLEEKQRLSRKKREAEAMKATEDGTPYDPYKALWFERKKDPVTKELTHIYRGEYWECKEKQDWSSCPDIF

[2] = system: HeLa cells overexpressing wild-type OSBP; experiment: Overexpression-viability assay, wild-type OSBP-Myc-His; type: cell-based, human; details: 48 h, versus lacZ
[3] = system: HCT-116 cells; experiment: Suppression of antiproliferative activity by 25-OHC coadministration; type: cell-based, human
Procedure, shortened: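 HCT-116 p21+/+ and p21−/− cells were seeded in 96-well plates and rested 24 h. A time-zero plate was read with CellTiter-Blue (resazurin) after 90 min at 37 °C, fluorescence 544 nm ex / 590 nm em. Serially diluted test compound was added as 4× solution. Viability was re-read at 48 h and GI50 derived. For coadministration, 10 μM 25-OHC was added with test compound at 250 nM or 10 nM.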

[4] = biological target: T2, OSBP (Homo sapiens, UniProt P22059); experiment: OSBP localization by immunofluorescence microscopy, HCT-116; type: cell-based; details: HCT-116 cells, 4 h; 5 μM schweinfurthin A, 10 nM OSW-1, 20 nM cephalostatin 1
T2 sequence (P22059 1-807): T1 sequence (P22059 1-807 M446W) with W446M
Procedure, shortened: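 Cells on coverslips were grown 72 h, then given test compound or vehicle (4 h for HCT-116). They were fixed 10 min in 3.7% formaldehyde/PBS and permeabilised 5 min in 0.5% Triton X-100. Blocking used Image-iT FX, then 1% BSA/PBS. Rabbit anti-OSBP (N-terminus) and mouse anti-p230 were applied overnight at 4 °C, then Alexa Fluor secondaries for 60 min with Hoechst 33258. Imaging was by confocal microscopy.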

[5] = system: human cancer cell lines; details: cited from earlier work

Row | Compound | Ki ([1]; read-out: Ki, OSBP^M446W, competition with [3H]25-OHC, mean ± s.d.) [nM] | Desensitization factor by OSBP overexpression (relative GI30) [2] | Growth inhibition when administered alone ([3]; 10 nM, HCT-116 cells, 48 h) [%] | Effect of 10 μM 25-OHC coadministration on growth inhibition ([3]; HCT-116 cells, 250 nM cephalostatin 1 or 10 nM OSW-1) | OSBP localization [4] | GI50 (half-maximal inhibitory concentration) [5] | Ki [1] [nM] | Effect of 25-OHC coadministration on antiproliferative activity ([3]; HCT-116 and HeLa cell lines)
1 | COc1ccc(C(=O)O[C@H]2[C@H](O[C@@H]3[C@@H](OC(C)=O)[C@H](O[C@H]4C[C@H]5[C@@H]6CC=C7C[C@@H](O)CC[C@]7(C)[C@H]6CC[C@]5(C)[C@@]4(O)[C@H](C)C(=O)CCC(C)C)OC[C@@H]3O)OC[C@@H](O)[C@@H]2O)cc1 [OSW-1] | 18 | 2–5 | > 75 | nearly complete desensitization | localize to a perinuclear position that did not localize with p230 | nanomolar range | – | –
2 | CC(C)=CCC/C(C)=C/Cc1c(O)cc(/C=C/c2cc(O)c3c(c2)C[C@@H]2C(C)(C)[C@H](O)[C@H](O)C[C@@]2(C)O3)cc1O [schweinfurthin A] | – | 2–5 | – | – | accumulate at perinuclear positions with a large degree of co-localization with the trans-Golgi marker p230 | nanomolar range | 60 | desensitized cells to schweinfurthin A, although to a lesser degree
